Source: PubChem (several laboratories)
APP 5'UTR act: activators of APP 5'UTR luciferase reporter, primary screen, SH-SY5Y cells; activation, % at 2 µM; SH-SY5Y APP 5'UTR luciferase reporter, luminescence; zero percent = DMSO vehicle wells; hit rate 1% among 190,000;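 active = activation above a set limit, based on mean plus 3 SD of controls, cut at about 140% in these data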
NF-kB neuron act: activators of NF-kB expression in neurons, primary screen, cell-based, HTS | human neuronal cells, NF-kB reporter expression; active compounds read high | fold change at 12.5 µM | hit rate 1.6% among 190,000 | AID 1239, 2008; in the data active = fold change above about 3.3
PERK inhibitor: block of dimerizer-induced PERK translation repression, primary screen, PERK inhibitor project, CHO PERK-DD cells, SEAP luminescence, HTS | Eukaryotic translation initiation factor 2-alpha kinase 3 (Homo sapiens), Q9NZJ5 | inhibition, % at 5.6 µM | AID 1416, 2008 | hit rate 0.17% among 220,000 | CHO PERK-DD fusion, SEAP luminescence translation reporter;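 active = inhibition above the mean inhibition of all tested compounds plus 3 SD, set separately per screening campaign, cut at about 2.9% in these data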;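 also: PERK kinase domain activated by AP20187 dimerizer at 100 nM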
MDM2 E3 inh: MDM2-luciferase reporter signal enhancers, primary screen, MDM2 E3 ligase inhibitor project, cell-based, luminescence, 1536-well; E3 ubiquitin-protein ligase Mdm2 (Homo sapiens), Q00987; AID 1230, 2008; cell-based MDM2 ubiquitination luciferase reporter, 2 h; 0 = plate control, 100 = twice control, blank-subtracted; signal enhancement, % at 5 µM; hit rate 0.11% among 210,000;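 active = signal enhancement of 30% or more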;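 also: luminescence tracks abundance of the self-degrading MDM2-luciferase fusion protein; higher signal means inhibition of MDM2 E3 ligase activity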
Target sequence (Q00987 whole entry, looked up, the tested form may be a part): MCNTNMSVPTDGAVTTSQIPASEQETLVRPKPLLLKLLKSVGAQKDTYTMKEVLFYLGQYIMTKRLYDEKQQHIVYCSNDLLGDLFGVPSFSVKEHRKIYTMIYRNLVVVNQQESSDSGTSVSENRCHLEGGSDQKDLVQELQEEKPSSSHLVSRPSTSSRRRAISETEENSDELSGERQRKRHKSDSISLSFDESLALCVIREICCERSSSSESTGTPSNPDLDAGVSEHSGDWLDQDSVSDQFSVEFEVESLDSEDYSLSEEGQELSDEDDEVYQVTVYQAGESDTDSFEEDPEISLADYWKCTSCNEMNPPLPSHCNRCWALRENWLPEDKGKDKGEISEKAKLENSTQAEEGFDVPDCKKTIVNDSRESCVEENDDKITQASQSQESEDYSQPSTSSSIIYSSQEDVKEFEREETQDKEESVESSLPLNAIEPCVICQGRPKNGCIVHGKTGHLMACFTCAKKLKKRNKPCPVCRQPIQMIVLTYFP
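Assay system: stable mammalian line carrying autodegrading MDM2–luciferase fusion reporter; amount: 2000 cells seeded into each well; buffer or medium: DMEM; benchmarks: plate control and blank wells; signal: luciferase luminescence; timing: 2 h compound exposure at 37 °C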
STAT1 activator: STAT1 signaling activators, primary screen, cell-based, HTS, luciferase reporter; hit rate 2.6% among 200,000; NIH 3T3 STAT1-luciferase reporter, IFN-gamma, luminescence; 100% = IFN-gamma alone, no compound; activation (% of control), % at 5.5 µM; AID 932, 2007;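 active = activation above the screen-wide mean activation plus 3 SD, cut at about 130% in these data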
AHR activator: AHR activators, primary screen, cell-based, luminescence, luciferase reporter, human; AHR-responsive luciferase reporter cells; hit rate 2.5% among 320,000; Aryl hydrocarbon receptor (Homo sapiens), P35869; activation, % at 5 µM; in the data active = activation above about 47%
A number is an active result; 0 = inactive; - = no result shown. Hits are enriched below; roughly 4.5% of the tested compounds scored in any of these assays.

SMILES	APP 5'UTR act	NF-kB neuron act	PERK inhibitor	MDM2 E3 inh	STAT1 activator	AHR activator
Cc1cc(C)cc(OCC(=O)OC(C)C(=O)Nc2ccc(Cl)cn2)c1 (stereo not drawn)	-	-	-	-	-	0
Cc1nn(C)c(NC(=O)c2ccc(Cl)cc2Cl)c1Br	-	-	-	-	-	0
c1ccc(N2CCN(c3cnccn3)CC2)nc1	0	0	0	0	0	0
CS(=O)(=O)N1CCN(c2ccc(NC(=O)c3ccc(Br)o3)cc2)CC1	0	0	0	0	130	0
COc1ccccc1OCCNc1cc(N2CCCCC2)ccc1[N+](=O)[O-]	0	0	0	0	0	68.7
Cc1cc(/C=N/O)c(C)n1-c1ccc(Br)cc1	0	0	0	0	0	0
COCCNC(=O)C(=O)NNS(=O)(=O)c1ccc2ccccc2c1	0	0	0	0	0	0
Fc1cc(F)c2nc(Nc3nc4cc5c(cc4s3)OCO5)sc2c1	0	0	0	0	0	0
CCOC(=O)Nc1sc2nc(C)cc(C)c2c1-n1cccc1	0	0	0	0	0	69.9
CC(C)c1ccc(C(=O)NC2=NCCS2)cc1	167.3	0	0	0	145.3	0
CC(=O)Nc1nc(CC(=O)c2ccccc2)cs1	-	-	-	-	-	58
CC1CN/C(=C\C(=O)c2ccc(Cl)cc2)C(=O)N1 (stereo not drawn)	174.6	4.67	0	0	0	0
O=S(=O)(NCC1CCCO1)c1ccc(NS(=O)(=O)c2ccc(F)cc2)cc1 (stereo not drawn)	-	-	-	-	-	0
COc1ccc(C2NC(=O)N(C)C3=C2C(=O)CC(C)(C)C3)cc1OC (stereo not drawn)	0	0	0	0	0	0
CCOC(=O)c1cccc(COC(=O)c2cccc(-c3nnc(-c4ccccc4)o3)c2)c1	0	0	0	0	130.8	0
O=C(Nc1nccs1)c1ccc(CSc2ccccc2)o1	-	-	-	-	-	0
COCCN1C(=O)C(=O)/C(=C(/O)c2ccc(S(=O)(=O)N3CCOCC3)cc2)C1c1cccc(OC)c1 (stereo not drawn)	-	-	-	-	-	0
CC(=NCCCn1ccnc1)c1c(C)[nH]n(-c2ccc([N+](=O)[O-])cc2)c1=O	0	0	0	0	0	0
Cc1ccc2nc(Nc3nc(CSc4nnc(C)s4)cc(=O)[nH]3)nc(C)c2c1	0	0	0	0	134.6	0
N#C/C(=C/c1ccccc1[N+](=O)[O-])c1nc(C2CC2)cs1	0	0	0	0	0	71.3
Cc1cccc(-c2noc(CSc3ccccc3)n2)c1	0	0	0	0	145	0
Cc1ccc(C(=O)N/N=C2\CCCc3ccccc32)c(C)c1	0	0	0	0	129	0
COc1ccc(-c2cnn3c(N)c(S(=O)(=O)C(C)(C)C)cnc23)cc1	0	6.36	0	0	0	0
Cc1ccc(CNS(=O)(=O)c2cn(C)c(=O)n(C)c2=O)cc1	-	-	-	-	-	0
Cc1ccccc1-c1noc(-c2ccc(Cl)cc2)n1	0	3.38	0	0	0	0
SMILES	APP 5'UTR act	NF-kB neuron act	PERK inhibitor	MDM2 E3 inh	STAT1 activator	AHR activator
Fc1ccc(-c2nc3c(Cl)cc(C(F)(F)F)cn3c2Cl)cc1	0	0	0	0	0	0
O=c1c(Cl)c(Cl)cnn1Cc1nnc(-c2ccc(Cl)cc2)o1	0	0	0	0	0	-
Cc1cc(C)n(CC(=O)NNC(=O)c2ccc(NC(=O)CC#N)cc2)n1	-	-	-	-	-	0
COc1ccc2nc(NC(=O)C3COc4ccccc4O3)sc2c1 (stereo not drawn)	0	3.4	0	0	0	0
CC(C)(C)OC(=O)N[C@@H](C(=O)OC(C)(C)C)c1ccc2ccccc2c1	-	-	-	-	-	0
Cc1ccc(-n2nnc3ccccc3c2=O)cc1C	0	0	0	0	133.8	0
CCCC(=O)Nc1cccc(Oc2nc(C)cc(C)c2C#N)c1	0	0	0	0	0	58.4
CCn1c(SCc2cccc(F)c2)nc2c(c1=O)SCC2	0	0	0	0	0	0
c1ccc(CNc2nc(-c3cccs3)nc3ccccc23)cc1	0	0	0	0	0	-
Cc1ccc(NC(=O)c2ccc(NC(=O)c3ccccc3)cc2)cc1C	-	-	-	-	-	0
O=C(Nc1ncc(Cc2cccc(C(F)(F)F)c2)s1)C1CCCO1 (stereo not drawn)	-	-	0	-	-	0
O=C(COC(=O)Cc1ccsc1)Nc1ccc(Cl)cn1	-	-	-	-	-	0
